The values below come from PubChem BioAssay AID463169 (The Scripps Research Institute Molecular Screening Center, 2010).

For this assay, the target named is Wee1-like protein kinase (Homo sapiens) (UniProt P30291). The assay is described as follows: blockers of Wee1 turnover via luciferase fusion stabilization, late-stage follow-up, cell-based, HeLa, luminescence, powder samples (AID 463169). Conditions: at 0.1 µM, stronger effect = higher value. In outline: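 Test system: HeLa cells transiently transfected with Wee1-luciferase fusion plasmid; Compound: single nominal dose of 100 nM (0.1 µM); Times: transfection 48 h before assay, compound exposure 20 h at 37 °C; Technique: luminescence read after luciferase detection reagent addition; Read-out: mean fold change versus DMSO vehicle; Benchmarks: DMSO-treated cells; Repeats: four replicates.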
Sequence of Wee1-like protein kinase (Homo sapiens) (P30291 whole entry K328M, the tested form may be a part): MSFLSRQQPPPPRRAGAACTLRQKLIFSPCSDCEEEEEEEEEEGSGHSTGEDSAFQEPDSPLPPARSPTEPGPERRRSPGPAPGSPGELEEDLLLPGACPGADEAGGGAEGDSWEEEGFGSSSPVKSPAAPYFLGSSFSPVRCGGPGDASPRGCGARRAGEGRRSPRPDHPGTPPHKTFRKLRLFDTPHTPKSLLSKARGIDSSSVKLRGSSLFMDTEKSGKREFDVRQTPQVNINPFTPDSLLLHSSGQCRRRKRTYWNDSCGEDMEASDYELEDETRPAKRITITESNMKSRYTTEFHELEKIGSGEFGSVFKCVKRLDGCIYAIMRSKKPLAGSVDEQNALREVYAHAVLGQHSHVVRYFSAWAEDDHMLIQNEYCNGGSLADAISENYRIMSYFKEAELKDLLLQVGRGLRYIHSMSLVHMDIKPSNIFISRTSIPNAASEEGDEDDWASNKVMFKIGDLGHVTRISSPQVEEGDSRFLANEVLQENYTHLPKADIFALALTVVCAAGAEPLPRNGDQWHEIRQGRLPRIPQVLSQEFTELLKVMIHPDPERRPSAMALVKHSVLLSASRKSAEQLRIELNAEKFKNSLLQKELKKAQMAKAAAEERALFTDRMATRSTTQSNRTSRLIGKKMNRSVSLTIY

As for `O=[N+]([O-])c1cccc2[nH]c(CNc3nc(N4CCOCC4)nc4c3ncn4-c3ccsc3)nc12`, the fold change is 23.3.

`c1ccc2[nH]c(CNc3nc(N4CCOCC4)nc4c3ncn4-c3ccsc3)nc2c1`: the fold change was 12.9.
